Assay results: ChEMBL document CHEMBL5058577, “EUbOPEN Chemogenomics Library 2 (Multiplex)” (2022)

System: HEK-293T
Experiment: Multiplex assay against HEK293T
Type: toxicity, cell-based
Settings: human
How it was run: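 Values for tubulin, mitochondrial-mass and membrane-permeability phenotypes are per cents of cells with healthy nuclei. These cells were identified by CellPathfinder machine-learning gating of live cells that had been stained at seeding with Hoechst33342, BioTracker Green Microtubule Cytoskeleton Dye, MitoTracker Red and Annexin V Alexa Fluor 680 and imaged on a CQ1 microscope at 37°C and 5% CO2 after compound addition. The gating first set Hoechst high-intensity objects apart from normal cells, then split normal cells into healthy, pyknosed or fragmented nuclei, and pyknosed cells into mitotic or apoptotic.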

[1] = 12 h, 1 µM, compound concentration 1 uM, replicate 1
[2] = 12 h, 1 µM, compound concentration 1 uM, replicate 2
[3] = 12 h, 10 µM, compound concentration 10 uM, replicate 1
[4] = 12 h, 10 µM, compound concentration 10 uM, replicate 2
[5] = 24 h, 1 µM, compound concentration 1 uM, replicate 1
[6] = 24 h, 1 µM, compound concentration 1 uM, replicate 2
[7] = 24 h, 10 µM, compound concentration 10 uM, replicate 1
[8] = 24 h, 10 µM, compound concentration 10 uM, replicate 2
[9] = 48 h, 1 µM, compound concentration 1 uM, replicate 1
[10] = 48 h, 1 µM, compound concentration 1 uM, replicate 2
[11] = 48 h, 10 µM, compound concentration 10 uM, replicate 1
[12] = 48 h, 10 µM, compound concentration 10 uM, replicate 2

CCCCCCNC(=O)Nc1ccc(S(=O)(=O)Nc2ccc(CCNC[C@H](O)COc3ccc(O)cc3)cc2)cc1 [L-755507]
Population Apoptotic (%) [1]: 35%
Population Fragmented Nuclei (%) [1]: 8%
Population Healthy Nuclei (%) [1]: 84%
Population Hoechst High Intensity Objects (%) [1]: 7%
Population Membrane Permeable-Phenotype (%) [1]: 0%
Population Mitochondria Different-Phenotype (%) [1]: 39%
Population Mitotic Cells (%) [1]: 64%
Population Normal (%) [1]: 92%
Population Pyknosed Nuclei (%) [1]: 7%
Population Tubulin-Different-Phenotype (%) [1]: 28%
Total Cell Count [1]: 494
Population Apoptotic (%) [2]: 31%
Population Fragmented Nuclei (%) [2]: 6%
Population Healthy Nuclei (%) [2]: 83%
Population Mitochondria Different-Phenotype (%) [2]: 64%
Population Mitotic Cells (%) [2]: 68%
Population Pyknosed Nuclei (%) [2]: 10%
Population Tubulin-Different-Phenotype (%) [2]: 32%
Total Cell Count [2]: 403
Population Apoptotic (%) [3]: 58%
Population Fragmented Nuclei (%) [3]: 10%
Population Healthy Nuclei (%) [3]: 74%
Population Hoechst High Intensity Objects (%) [3]: 17%
Population Membrane Permeable-Phenotype (%) [3]: 0%
Population Mitochondria Different-Phenotype (%) [3]: 69%
Population Mitotic Cells (%) [3]: 41%
Population Normal (%) [3]: 82%
Population Pyknosed Nuclei (%) [3]: 14%
Population Tubulin-Different-Phenotype (%) [3]: 68%
Total Cell Count [3]: 384
Population Apoptotic (%) [4]: 71%
Population Fragmented Nuclei (%) [4]: 8%
Population Healthy Nuclei (%) [4]: 79%
Population Hoechst High Intensity Objects (%) [4]: 7%
Population Mitochondria Different-Phenotype (%) [4]: 87%
Population Mitotic Cells (%) [4]: 28%
Population Normal (%) [4]: 92%
Population Pyknosed Nuclei (%) [4]: 11%
Population Tubulin-Different-Phenotype (%) [4]: 61%
Total Cell Count [4]: 341
Population Apoptotic (%) [5]: 19%
Population Fragmented Nuclei (%) [5]: 9%
Population Healthy Nuclei (%) [5]: 80%
Population Hoechst High Intensity Objects (%) [5]: 5%
Population Membrane Permeable-Phenotype (%) [5]: 0%
Population Mitochondria Different-Phenotype (%) [5]: 20%
Population Mitotic Cells (%) [5]: 80%
Population Normal (%) [5]: 94%
Population Pyknosed Nuclei (%) [5]: 9%
Population Tubulin-Different-Phenotype (%) [5]: 20%
Total Cell Count [5]: 634
Population Apoptotic (%) [6]: 30%
Population Fragmented Nuclei (%) [6]: 11%
Population Hoechst High Intensity Objects (%) [6]: 4%
Population Mitochondria Different-Phenotype (%) [6]: 42%
Population Mitotic Cells (%) [6]: 70%
Population Normal (%) [6]: 95%
Population Pyknosed Nuclei (%) [6]: 7%
Population Tubulin-Different-Phenotype (%) [6]: 22%
Total Cell Count [6]: 547
Population Apoptotic (%) [7]: 26%
Population Fragmented Nuclei (%) [7]: 8%
Population Healthy Nuclei (%) [7]: 80%
Population Hoechst High Intensity Objects (%) [7]: 14%
Population Membrane Permeable-Phenotype (%) [7]: 0%
Population Mitochondria Different-Phenotype (%) [7]: 59%
Population Mitotic Cells (%) [7]: 73%
Population Normal (%) [7]: 85%
Population Pyknosed Nuclei (%) [7]: 11%
Population Tubulin-Different-Phenotype (%) [7]: 42%
Total Cell Count [7]: 461
Population Apoptotic (%) [8]: 48%
Population Fragmented Nuclei (%) [8]: 7%
Population Healthy Nuclei (%) [8]: 83%
Population Hoechst High Intensity Objects (%) [8]: 9%
Population Mitochondria Different-Phenotype (%) [8]: 68%
Population Mitotic Cells (%) [8]: 51%
Population Normal (%) [8]: 90%
Population Pyknosed Nuclei (%) [8]: 9%
Population Tubulin-Different-Phenotype (%) [8]: 51%
Total Cell Count [8]: 402
Population Apoptotic (%) [9]: 10%
Population Fragmented Nuclei (%) [9]: 12%
Population Healthy Nuclei (%) [9]: 81%
Population Hoechst High Intensity Objects (%) [9]: 3%
Population Membrane Permeable-Phenotype (%) [9]: 2%
Population Mitochondria Different-Phenotype (%) [9]: 16%
Population Mitotic Cells (%) [9]: 89%
Population Normal (%) [9]: 96%
Population Pyknosed Nuclei (%) [9]: 6%
Population Tubulin-Different-Phenotype (%) [9]: 15%
Total Cell Count [9]: 1052
Population Apoptotic (%) [10]: 15%
Population Fragmented Nuclei (%) [10]: 13%
Population Healthy Nuclei (%) [10]: 80%
Population Hoechst High Intensity Objects (%) [10]: 5%
Population Mitochondria Different-Phenotype (%) [10]: 24%
Population Mitotic Cells (%) [10]: 84%
Population Normal (%) [10]: 94%
Population Tubulin-Different-Phenotype (%) [10]: 20%
Total Cell Count [10]: 775
Population Apoptotic (%) [11]: 46%
Population Fragmented Nuclei (%) [11]: 15%
Population Healthy Nuclei (%) [11]: 75%
Population Hoechst High Intensity Objects (%) [11]: 11%
Population Membrane Permeable-Phenotype (%) [11]: 1%
Population Mitochondria Different-Phenotype (%) [11]: 36%
Population Mitotic Cells (%) [11]: 53%
Population Normal (%) [11]: 88%
Population Pyknosed Nuclei (%) [11]: 9%
Population Tubulin-Different-Phenotype (%) [11]: 32%
Total Cell Count [11]: 598
Population Apoptotic (%) [12]: 65%
Population Fragmented Nuclei (%) [12]: 13%
Population Healthy Nuclei (%) [12]: 80%
Population Hoechst High Intensity Objects (%) [12]: 8%
Population Membrane Permeable-Phenotype (%) [12]: 0%
Population Mitochondria Different-Phenotype (%) [12]: 47%
Population Mitotic Cells (%) [12]: 34%
Population Normal (%) [12]: 91%
Population Pyknosed Nuclei (%) [12]: 5%
Population Tubulin-Different-Phenotype (%) [12]: 39%
Total Cell Count [12]: 596

CN1CCN2c3ccccc3Cc3ccccc3C2C1.Cl (configuration not stated) [MIANSERIN HYDROCHLORIDE]
Population Apoptotic (%) [1]: 23%
Population Fragmented Nuclei (%) [1]: 5%
Population Healthy Nuclei (%) [1]: 79%
Population Hoechst High Intensity Objects (%) [1]: 5%
Population Membrane Permeable-Phenotype (%) [1]: 0%
Population Mitochondria Different-Phenotype (%) [1]: 36%
Population Mitotic Cells (%) [1]: 76%
Population Normal (%) [1]: 94%
Population Pyknosed Nuclei (%) [1]: 14%
Population Tubulin-Different-Phenotype (%) [1]: 21%
Total Cell Count [1]: 338
Population Apoptotic (%) [2]: 46%
Population Fragmented Nuclei (%) [2]: 7%
Population Healthy Nuclei (%) [2]: 77%
Population Hoechst High Intensity Objects (%) [2]: 10%
Population Mitochondria Different-Phenotype (%) [2]: 63%
Population Mitotic Cells (%) [2]: 53%
Population Normal (%) [2]: 89%
Population Tubulin-Different-Phenotype (%) [2]: 17%
Total Cell Count [2]: 376
Population Apoptotic (%) [3]: 34%
Population Fragmented Nuclei (%) [3]: 5%
Population Healthy Nuclei (%) [3]: 81%
Population Hoechst High Intensity Objects (%) [3]: 9%
Population Membrane Permeable-Phenotype (%) [3]: 1%
Population Mitochondria Different-Phenotype (%) [3]: 45%
Population Mitotic Cells (%) [3]: 65%
Population Normal (%) [3]: 90%
Population Pyknosed Nuclei (%) [3]: 13%
Population Tubulin-Different-Phenotype (%) [3]: 40%
Total Cell Count [3]: 410
Population Apoptotic (%) [4]: 42%
Population Healthy Nuclei (%) [4]: 85%
Population Hoechst High Intensity Objects (%) [4]: 4%
Population Membrane Permeable-Phenotype (%) [4]: 0%
Population Mitochondria Different-Phenotype (%) [4]: 53%
Population Mitotic Cells (%) [4]: 57%
Population Normal (%) [4]: 95%
Population Pyknosed Nuclei (%) [4]: 8%
Population Tubulin-Different-Phenotype (%) [4]: 28%
Total Cell Count [4]: 491
Population Apoptotic (%) [5]: 22%
Population Fragmented Nuclei (%) [5]: 9%
Population Healthy Nuclei (%) [5]: 80%
Population Hoechst High Intensity Objects (%) [5]: 1%
Population Membrane Permeable-Phenotype (%) [5]: 0%
Population Mitochondria Different-Phenotype (%) [5]: 21%
Population Mitotic Cells (%) [5]: 77%
Population Normal (%) [5]: 98%
Population Pyknosed Nuclei (%) [5]: 10%
Population Tubulin-Different-Phenotype (%) [5]: 14%
Total Cell Count [5]: 479
Population Apoptotic (%) [6]: 26%
Population Fragmented Nuclei (%) [6]: 10%
Population Hoechst High Intensity Objects (%) [6]: 8%
Population Mitochondria Different-Phenotype (%) [6]: 37%
Population Mitotic Cells (%) [6]: 73%
Population Normal (%) [6]: 91%
Population Pyknosed Nuclei (%) [6]: 9%
Population Tubulin-Different-Phenotype (%) [6]: 16%
Total Cell Count [6]: 486
Population Apoptotic (%) [7]: 24%
Population Fragmented Nuclei (%) [7]: 8%
Population Healthy Nuclei (%) [7]: 77%
Population Hoechst High Intensity Objects (%) [7]: 5%
Population Membrane Permeable-Phenotype (%) [7]: 0%
Population Mitochondria Different-Phenotype (%) [7]: 31%
Population Mitotic Cells (%) [7]: 75%
Population Normal (%) [7]: 94%
Population Pyknosed Nuclei (%) [7]: 14%
Population Tubulin-Different-Phenotype (%) [7]: 34%
Total Cell Count [7]: 486
Population Apoptotic (%) [8]: 32%
Population Fragmented Nuclei (%) [8]: 5%
Population Healthy Nuclei (%) [8]: 84%
Population Hoechst High Intensity Objects (%) [8]: 3%
Population Mitochondria Different-Phenotype (%) [8]: 36%
Population Mitotic Cells (%) [8]: 67%
Population Normal (%) [8]: 96%
Population Pyknosed Nuclei (%) [8]: 10%
Population Tubulin-Different-Phenotype (%) [8]: 21%
Total Cell Count [8]: 612
Population Apoptotic (%) [9]: 13%
Population Fragmented Nuclei (%) [9]: 15%
Population Healthy Nuclei (%) [9]: 77%
Population Hoechst High Intensity Objects (%) [9]: 1%
Population Membrane Permeable-Phenotype (%) [9]: 1%
Population Mitochondria Different-Phenotype (%) [9]: 15%
Population Mitotic Cells (%) [9]: 86%
Population Normal (%) [9]: 98%
Population Pyknosed Nuclei (%) [9]: 6%
Population Tubulin-Different-Phenotype (%) [9]: 9%
Total Cell Count [9]: 812
Population Apoptotic (%) [10]: 37%
Population Fragmented Nuclei (%) [10]: 16%
Population Healthy Nuclei (%) [10]: 78%
Population Hoechst High Intensity Objects (%) [10]: 3%
Population Membrane Permeable-Phenotype (%) [10]: 0%
Population Mitochondria Different-Phenotype (%) [10]: 18%
Population Mitotic Cells (%) [10]: 62%
Population Normal (%) [10]: 96%
Population Pyknosed Nuclei (%) [10]: 4%
Total Cell Count [10]: 761
Population Apoptotic (%) [11]: 24%
Population Fragmented Nuclei (%) [11]: 14%
Population Healthy Nuclei (%) [11]: 76%
Population Hoechst High Intensity Objects (%) [11]: 2%
Population Membrane Permeable-Phenotype (%) [11]: 0%
Population Mitochondria Different-Phenotype (%) [11]: 18%
Population Mitotic Cells (%) [11]: 75%
Population Normal (%) [11]: 97%
Population Pyknosed Nuclei (%) [11]: 8%
Population Tubulin-Different-Phenotype (%) [11]: 17%
Total Cell Count [11]: 702
Population Apoptotic (%) [12]: 35%
Population Healthy Nuclei (%) [12]: 79%
Population Hoechst High Intensity Objects (%) [12]: 1%
Population Membrane Permeable-Phenotype (%) [12]: 1%
Population Mitochondria Different-Phenotype (%) [12]: 14%
Population Mitotic Cells (%) [12]: 64%
Population Normal (%) [12]: 98%
Population Pyknosed Nuclei (%) [12]: 6%
Population Tubulin-Different-Phenotype (%) [12]: 11%
Total Cell Count [12]: 860
